Results: ChEMBL document CHEMBL4665800, “Biased Agonism at Nociceptin/Orphanin FQ Receptors: A Structure Activity Study on N/OFQ(1-13)-NH” (J Med Chem, 2020)
The source made the active and inactive calls. The calls are words filed in the database; no cut-off is given here. Starred links: 1 amine or outer side, 2 acyl side, 3 side chain; linkers in the order of their positions; H or OH if unused. Non-standard residues stand in square brackets, D forms with d. Residues, ends and D or L forms follow the SMILES beside them. *: point of attachment. X1 = CCCCCCCCCCCCCCCC(=O)NCCCN1C(=O)CC(*)C1=O; X3 = N[C@@H](Cc1ccccc1)CN(CC(=O)[*:2])[*:1]

Key:
Type in all cases: cell-based
[1] = molecular target: T1, Mu-type opioid receptor (Homo sapiens, UniProt P35372); experiment: Agonist activity at MOP (unknown origin) expressed in SH-SY5Y cell membranes co-expressing Gbeta1-RGFP protein assessed as induction of G protein activation incubated for 15 mins by BRET assay
T1 sequence (P35372 whole entry): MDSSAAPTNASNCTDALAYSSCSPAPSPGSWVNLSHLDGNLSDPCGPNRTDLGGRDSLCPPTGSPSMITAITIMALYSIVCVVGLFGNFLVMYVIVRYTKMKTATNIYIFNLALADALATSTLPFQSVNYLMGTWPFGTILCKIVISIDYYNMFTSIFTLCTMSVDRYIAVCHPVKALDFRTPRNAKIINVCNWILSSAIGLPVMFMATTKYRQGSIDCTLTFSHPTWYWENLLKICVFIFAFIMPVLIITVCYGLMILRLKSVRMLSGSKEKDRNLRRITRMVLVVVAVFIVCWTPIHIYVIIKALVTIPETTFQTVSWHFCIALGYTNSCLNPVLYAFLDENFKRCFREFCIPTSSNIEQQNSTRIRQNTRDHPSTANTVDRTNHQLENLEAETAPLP

[2] = molecular target: T1, Mu-type opioid receptor; experiment: Agonist activity at MOP (unknown origin) expressed in SH-SY5Y cell membranes co-expressing beta-arrestin2-RGFP protein assessed as induction of beta-arrestin2 activation incubated for 15 mins by BRET assay
[3] = molecular target: T2, Delta-type opioid receptor (Homo sapiens, UniProt P41143); experiment: Agonist activity at DOP (unknown origin) expressed in SH-SY5Y cell membranes co-expressing Gbeta1-RGFP protein assessed as induction of G protein activation incubated for 15 mins by BRET assay
T2 sequence (P41143 whole entry): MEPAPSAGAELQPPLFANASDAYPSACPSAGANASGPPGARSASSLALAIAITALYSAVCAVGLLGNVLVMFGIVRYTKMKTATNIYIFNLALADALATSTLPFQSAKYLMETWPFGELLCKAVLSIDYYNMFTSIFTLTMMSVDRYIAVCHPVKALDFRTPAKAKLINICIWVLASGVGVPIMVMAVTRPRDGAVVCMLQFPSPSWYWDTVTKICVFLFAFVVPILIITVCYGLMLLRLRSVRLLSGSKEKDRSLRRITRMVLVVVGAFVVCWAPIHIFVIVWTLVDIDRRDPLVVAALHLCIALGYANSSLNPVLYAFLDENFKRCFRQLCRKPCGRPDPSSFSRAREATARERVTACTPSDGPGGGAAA
Procedure, shortened: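 Membranes (3 μg protein) from SH-SY5Y cells stably co-expressing delta-RLuc and Gβ1-RGFP, in DPBS. Ligands in PBS–BSA 0.01%, coelenterazine 5 μM final, room temperature. BRET ratio (RGFP 510 nm/RLuc 460 nm CPS minus vehicle) read 15 min after agonist. Efficacy relative to deltorphin A run on every plate; CR versus deltorphin A EC50. Five experiments in duplicate.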

[4] = molecular target: T2, Delta-type opioid receptor; experiment: Agonist activity at DOP (unknown origin) expressed in SH-SY5Y cell membranes co-expressing beta-arrestin2-RGFP protein assessed as induction of beta-arrestin2 activation incubated for 15 mins by BRET assay
Procedure, shortened: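 Whole SH-SY5Y cells stably co-expressing delta-RLuc and β-arrestin 2-RGFP, plated 24 h earlier (100,000 cells/well), in PBS with MgCl2 0.5 mM and CaCl2 0.9 mM. Coelenterazine 5 μM final added 15 min before reading. BRET ratio read 15 min after agonist at room temperature. Efficacy and CR relative to deltorphin A. Five experiments in duplicate.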

[5] = molecular target: T2, Delta-type opioid receptor; experiment: (§1) Bias factor, selectivity for agonist activity at DOP (unknown origin) expressed in SH-SY5Y cell membranes co-expressing beta-arrestin2-RGFP protein assessed as induction of beta-arrestin2 activation to agonist activity at NOP (unknown origin) expressed in SH-SY5Y cell membranes co-expressing Gbeta1-RGFP protein assessed as induction of G protein activation
Procedure, shortened: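 Concentration–response curves from delta G protein (membrane) and β-arrestin 2 (whole cell) BRET assays fitted to the Black–Leff operational model. Bias factor = Δlog(τ/KA) G protein minus Δlog(τ/KA) β-arrestin 2, with deltorphin A as the unbiased reference. Mean of at least five experiments, with 95% confidence limits.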

[6] = molecular target: T3, Nociceptin receptor (Homo sapiens, UniProt P41146); experiment: Agonist activity at NOP (unknown origin) expressed in HEK293 cell membranes co-expressing Gbeta1-RGFP protein assessed as induction of G protein activation incubated for 15 mins by BRET assay
T3 sequence (P41146 whole entry): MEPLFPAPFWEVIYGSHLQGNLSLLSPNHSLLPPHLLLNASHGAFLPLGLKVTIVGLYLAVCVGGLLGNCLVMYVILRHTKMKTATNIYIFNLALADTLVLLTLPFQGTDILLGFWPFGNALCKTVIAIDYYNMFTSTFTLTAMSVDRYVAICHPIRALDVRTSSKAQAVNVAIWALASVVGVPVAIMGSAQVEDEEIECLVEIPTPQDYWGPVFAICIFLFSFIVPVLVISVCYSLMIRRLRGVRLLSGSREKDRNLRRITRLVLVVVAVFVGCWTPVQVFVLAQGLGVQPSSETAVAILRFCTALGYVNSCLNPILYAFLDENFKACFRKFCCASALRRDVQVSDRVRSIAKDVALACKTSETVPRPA
Procedure, shortened: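 Membranes (3 μg protein) from HEK293 cells stably co-expressing NOP-RLuc and Gβ1-RGFP, in DPBS. Coelenterazine 5 μM final; ligands in PBS–BSA 0.01%. BRET ratio (RGFP 510 nm / RLuc 460 nm) read 15 min after agonist, room temperature. Values are vehicle-subtracted stimulated BRET ratio. Mean of five experiments in duplicate.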

[7] = molecular target: T3, Nociceptin receptor; experiment: Agonist activity at NOP (unknown origin) […] assessed as induction of beta-arrestin2 activation incubated for 15 mins by BRET assay
[8] = molecular target: T3, Nociceptin receptor; experiment: Antagonist activity at NOP (unknown origin) expressed in HEK293 cell membranes co-expressing Gbeta1-RGFP protein assessed as reduction in N/OFQ(1-13)-NH2-induced induction of G protein activation pre-incubated for 15 mins before stimulation with N/OFQ(1-13)-NH2 for 15 mins by BRET assay; settings: read-out: pA2 (converted)
[9] = molecular target: T3, Nociceptin receptor; experiment: Antagonist activity at NOP (unknown origin) expressed in HEK293 cell membranes co-expressing beta-arrestin2-RGFP protein assessed as reduction in N/OFQ(1-13)-NH2-induced induction of beta-arrestin2 activation pre-incubated for 15 mins before stimulation with N/OFQ(1-13)-NH2 for 15 mins by BRET assay; settings: read-out: pA2 (converted)
[10] = molecular target: T3, Nociceptin receptor; experiment: as §1, with “NOP” for “DOP”, “HEK293” for “SH-SY5Y”
Procedure, shortened: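 Concentration–response curves in the NOP G protein and β-arrestin 2 BRET assays were fitted to the Black–Leff operational model. Mean of at least five experiments with 95% confidence limits.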

Compound: CCCCCCCCCCCCCCCC(=O)NCCCN1C(=O)CC(SC[C@H](NC(=O)[C@H](CO)NC(=O)[C@@H]2CCCN2C(=O)[C@H](Cc2ccc(O)cc2)NC(=O)CNC(=O)[C@H](Cc2ccccc2)NC(=O)[C@@H](C)NC(=O)[C@@H](N)Cc2ccc(O)cc2)C(N)=O)C1=O (stereo not given in full)
- EC50 [1]: 0.00145 µM
- EC50 [2]: 0.011 µM
- EC50 [3]: 0.0589 µM
- EC50 [4]: 0.617 µM

Compound: CCCCCCCCCCCCCCCC(=O)NCCCN1C(=O)CC(SC[C@H](NC(=O)[C@H](CC(C)C)NC(=O)[C@H](Cc2ccccc2)NC(=O)CNC(=O)CNC(=O)[C@@H](N)Cc2ccc(O)cc2)C(N)=O)C1=O (stereo not given in full) (H-YGGFLC(X1)-NH2)
- EC50 [1]: 0.00407 µM
- EC50 [2]: 0.229 µM
- EC50 [3]: 0.00813 µM
- EC50 [4]: 0.132 µM
- Selectivity ratio [5]: 1.7

Compound: CSCC[C@H](NC(=O)[C@H](CC(C)C)NC(=O)[C@H](Cc1c[nH]cn1)NC(=O)[C@H](Cc1ccccc1)NC(=O)[C@@H](CCSC)NC(=O)[C@@H](N)Cc1ccc(O)cc1)C(=O)N[C@@H](CC(=O)O)C(=O)O (H-Y[dM]FHLMD-OH)
- EC50 [3]: 0.0263 µM
- EC50 [4]: 0.0148 µM
- Selectivity ratio [5]: 0

Compound: CCCCCCCCCCCCCCCC(=O)NCCCN1C(=O)CC(SC[C@H](NC(=O)[C@H](CC(=O)O)NC(=O)[C@H](CCSC)NC(=O)[C@H](CC(C)C)NC(=O)[C@H](Cc2c[nH]cn2)NC(=O)[C@H](Cc2ccccc2)NC(=O)[C@@H](CCSC)NC(=O)[C@@H](N)Cc2ccc(O)cc2)C(N)=O)C1=O (stereo not given in full) (H-Y[dM]FHLMDC(X1)-NH2)
- EC50 [1]: 0.0513 µM
- EC50 [2]: 0.038 µM
- EC50 [3]: 0.00204 µM
- EC50 [4]: 0.0224 µM
- Selectivity ratio [5]: 1.06

Compound: C[C@H](NC(=O)CNC(=O)[C@@H](NC(=O)[C@H](Cc1ccccc1)NC(=O)CNC(=O)CNC[C@@H](N)Cc1ccccc1)[C@@H](C)O)C(=O)N[C@@H](CCCN=C(N)N)C(=O)N[C@@H](CCCCN)C(=O)N[C@@H](CO)C(=O)N[C@@H](C)C(=O)N[C@@H](CCCN=C(N)N)C(=O)N[C@@H](CCCCN)C(N)=O (H-[X3]GFTGARKSARK-NH2)
- EC50 [6]: 0.00891 µM
- pEC50 ([7]; HEK293): inactive
- Kb [8]: 0.00589 µM
- Kb [9]: 0.0148 µM

Compound: H-FGGFAGARKSARK-NH2
- EC50 [6]: 0.0759 µM
- EC50 [7]: 0.741 µM
- Selectivity Index [10]: 0.4

Compound: H-FGGFTAARKSARK-NH2
- EC50 [6]: 0.0219 µM
- EC50 [7]: 0.0794 µM
- Selectivity Index [10]: 0.04

Compound: H-FGGFVGARKSARK-NH2
- EC50 [6]: 0.0115 µM
- EC50 [7]: 0.0417 µM
- Selectivity Index [10]: 0.09
